The results in this text go back to publication PMC8482496 (ACS Omega, 2021).

In one data set the test system is HEK293 cells. In words: MTT assay, cytotoxicity. The conditions noted are these: at a concentration of 100 μM; 72 h. The data set is classed as cell-based, human. An outline of the steps:
(§1)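 HEK293 cells kept in DMEM with 10% FBS plus penicillin/streptomycin, 37 °C, 5% CO2. Seeded at 2 × 10^5 cells/mL and grown 24 h, then exposed 72 h to test compound in DMSO (final DMSO below 0.5%) at various concentrations. MTT (5 mg/mL solution) added for 4 h; formazan dissolved in DMSO, A540 read; viability expressed as percent of untreated control cells.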
(Formazan colour is commonly taken as a measure of viable cells.)

Another data set deals with T1, S. aureus ThrRS (Staphylococcus aureus, UniProt Q2FXP7).
T1 sequence (Q2FXP7 1-645): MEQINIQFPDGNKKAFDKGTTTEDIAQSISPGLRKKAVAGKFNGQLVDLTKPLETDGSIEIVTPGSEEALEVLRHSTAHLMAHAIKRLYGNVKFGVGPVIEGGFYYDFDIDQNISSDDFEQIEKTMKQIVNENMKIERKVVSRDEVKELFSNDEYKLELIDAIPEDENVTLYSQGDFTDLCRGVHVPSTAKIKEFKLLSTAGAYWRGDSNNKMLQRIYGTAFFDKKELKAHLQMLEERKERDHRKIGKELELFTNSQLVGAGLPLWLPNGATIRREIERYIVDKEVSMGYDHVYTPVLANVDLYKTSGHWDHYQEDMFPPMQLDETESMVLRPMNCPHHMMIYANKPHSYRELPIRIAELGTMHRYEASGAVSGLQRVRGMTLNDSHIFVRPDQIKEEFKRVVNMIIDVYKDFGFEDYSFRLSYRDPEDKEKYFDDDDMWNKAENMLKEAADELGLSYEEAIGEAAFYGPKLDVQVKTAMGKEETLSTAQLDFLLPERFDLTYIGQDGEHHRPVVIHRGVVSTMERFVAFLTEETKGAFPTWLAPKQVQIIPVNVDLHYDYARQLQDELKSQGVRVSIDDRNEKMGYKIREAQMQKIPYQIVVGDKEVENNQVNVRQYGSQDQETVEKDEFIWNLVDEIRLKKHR
Description: In vitro aminoacylation assay. The data set is classed as biochemical. The conditions noted are these: read-out: inhibition of S. aureus ThrRS. An outline of the steps:
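S. aureus ThrRS expressed in E. coli BL21(DE3)pLysS (0.25 mM IPTG, 3 h, 37 °C), purified on DEAE then heparin columns. Started with 10 mM ATP; 10 min, 37 °C; TCA-precipitated on filters, scintillation-counted; at least duplicates.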

A short description of the next data set: MTT assay, cytotoxicity. The data set is classed as cell-based, human. The note with it: human, HEK293 cells. An outline of the steps:
as §1

Each structure is given as a SMILES string.

In general, inhibition refers to the drop in the measured response relative to a control, in per cent. A word on the EC50: it is the concentration that produces a half-maximal response. Read a low EC50 as a more potent agent.

In the case of `COc1ccc(C(=O)CSc2nc3ccc([N+](=O)[O-])cc3s2)cc1` [compound 1, 1-(4-methoxy-phenyl)-2-(6-nitro-benzothiazol-2-ylsulfanyl)-ethanone], the “cytotoxicity toward HEK293” value in the data set on HEK293 cells is “not cytotoxic”. The inhibition at 100 µM on S. aureus ThrRS worked out at 88.5%.
For `Cc1ccc([N+](=O)[O-])cc1NC(=O)COc1ccccc1C(C)(C)C` [compound 2, 2-(2-tert-butyl-phenoxy)-N-(2-methyl-5-nitro-phenyl)-acetamide] the same measures were “not cytotoxic” and 85.6%.
For `CCOC(=O)c1c(-c2ccc(Cl)cc2)csc1NC(=O)CN1CC(C)OC(C)C1` (stereo not drawn) [compound 8, 4-(4-chloro-phenyl)-2-[2-(2,6-dimethyl-morpholin-4-yl)-acetylamino]-thiophene-3-carboxylic acid ethyl ester] the same measures were “not cytotoxic” and 78.3%.
In the data set “MTT assay, cytotoxicity”, `Cc1cc(I)ccc1N1C(=O)CC(Sc2ncccc2C(=O)O)C1=O` (stereo not drawn) [compound 11, 2-[1-(4-iodo-2-methyl-phenyl)-2,5-dioxo-pyrrolidin-3-ylsulfanyl]-nicotinic acid] registered an EC50 at 72 h of more than 100 µM. Besides, in the data set with HEK293 cells, the “decrease of the growth of HEK293 cells” value came out at 30%. In addition, at S. aureus ThrRS, the inhibition at 100 µM was found to be 78.6%.
